In ChEMBL document CHEMBL1152279 (J Med Chem, 2008):

Legend:
[1] = molecular target: T1, Histamine H3 receptor (Homo sapiens, UniProt Q9Y5N1); assay: Activity at human recombinant histamine H3 receptor expressed in Sf9 cells coexpressing Galphai, G-beta-1-gamma-2 and RGS4 by steady-state GTPase activity assay
In short: (§1)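 Membranes from Sf9 insect cells expressing the receptor construct named in each line: hH1R with RGS4, hH2R-GsR or gpH2R-GsR fusion, hH3R with GRi, Gβ1γ2 and RGS4, or hH4R-RGS19 fusion with GRi2 and Gβ1γ2. […] Values are mean ± SEM.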

[2] = molecular target: T2, Histamine H2 receptor (Cavia porcellus, UniProt P47747); assay: Agonist activity at histamine H2 receptor in guinea pig spontaneously beating right atrium assessed as positive chronotropic activity; assay type: functional, tissue-based, Cardiac atrium
[3] = molecular target: T3, Histamine H2 receptor (Homo sapiens, UniProt P25021); assay: Activity at human recombinant histamine H2 receptor-Gsalpha fusion protein expressed in Sf9 cells by steady-state GTPase activity assay
In short: (§2)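 Membranes from Sf9 insect cells expressing the receptor construct named in each line: hH1R with RGS4, hH2R-GsR or gpH2R-GsR fusion, hH3R with GRi, Gβ1γ2 and RGS4, or hH4R-RGS19 fusion with GRi2 and Gβ1γ2. Values are mean ± SEM.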

[4] = molecular target: T2, Histamine H2 receptor; assay: Activity at guinea pig recombinant histamine H2 receptor-Gsalpha fusion protein expressed in Sf9 cells by steady-state GTPase activity assay; in short: as §2
[5] = molecular target: Histamine H4 receptor (Homo sapiens, UniProt Q9H3N8); assay: Activity at human recombinant histamine H4 receptor-RGS19 fusion protein expressed in Sf9 cells coexpressing Galphai2 and G-beta-1-gamma-2 by steady-state GTPase activity assay
[6] = molecular target: Histamine H1 receptor (Cavia porcellus, UniProt P31389); assay: Antagonist activity at histamine H1 receptor in guinea pig ileum assessed as inhibition of histamine-induced […]; assay type: functional, tissue-based; details: for Kb: read-out: pA2 (converted)
[7] = molecular target: Histamine H2 receptor (Cavia porcellus) (UniProt P47747); assay: Agonist activity at histamine H2 receptor in guinea pig spontaneously beating right atrium assessed as positive chronotropic activity relative to histamine; assay type: functional, tissue-based; details: Cardiac atrium
[8] = molecular target: Histamine H1 receptor (Homo sapiens) (UniProt P35367); assay: Antagonist activity at histamine H1 receptor in human U373 MG cells assessed as inhibition of histamine-induced intracellular calcium level preincubated for 15 mins prior to histamine challenge; assay type: functional, cell-based; details: U-373MG ATCC
In short: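 U373-MG human cells expressing H1R, calcium assay. […] KB was derived from IC50 by the Cheng-Prusoff equation. Values are the mean of two experiments.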

[9] = molecular target: Histamine H1 receptor (Cavia porcellus) (UniProt P31389); assay: Antagonist activity at histamine H1 receptor in guinea pig ileum assessed as […]
[10] = molecular target: Histamine H2 receptor (Cavia porcellus) (UniProt P47747); assay: Activity at guinea pig recombinant histamine H2 receptor-Gsalpha fusion protein expressed in Sf9 cells by steady-state GTPase activity assay relative to histamine; in short: as §1
[11] = molecular target: T1, Histamine H3 receptor; assay: Activity at human recombinant histamine H3 receptor expressed in Sf9 cells coexpressing Galphai2, G-beta-1-gamma-2 and RGS4 by steady-state GTPase activity assay relative to histamine; in short: as §1
[12] = molecular target: Histamine H1 receptor (Homo sapiens) (UniProt P35367); assay: Activity at human recombinant histamine H1 receptor expressed in Sf9 cells coexpressing RGS4 by steady-state GTPase activity assay relative to histamine; in short: as §1
[13] = molecular target: T3, Histamine H2 receptor; assay: Activity at human recombinant histamine H2 receptor-Gsalpha fusion protein expressed in Sf9 cells by steady-state GTPase activity assay relative to histamine; in short: as §1
[14] = Terminal half life in nude mouse plasma; assay type: ADME, organism-based; details: read-out: beta t1/2
[15] = Dissociation constant, pKa of the compound; assay type: physicochemical

Histamine H4 receptor, sequence (Q9H3N8 whole entry, the tested form may be a part): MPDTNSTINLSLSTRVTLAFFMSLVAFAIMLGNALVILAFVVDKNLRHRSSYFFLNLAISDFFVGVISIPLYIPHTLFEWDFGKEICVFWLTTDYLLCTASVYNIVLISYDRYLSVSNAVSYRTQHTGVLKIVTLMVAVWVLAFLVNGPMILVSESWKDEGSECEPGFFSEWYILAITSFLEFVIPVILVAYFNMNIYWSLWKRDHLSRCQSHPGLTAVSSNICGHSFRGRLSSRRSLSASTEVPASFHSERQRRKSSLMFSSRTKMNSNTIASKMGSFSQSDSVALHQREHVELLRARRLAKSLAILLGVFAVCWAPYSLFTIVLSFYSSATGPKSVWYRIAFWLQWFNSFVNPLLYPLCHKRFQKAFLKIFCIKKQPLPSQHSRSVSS
T3 sequence (P25021 whole entry, the tested form may be a part): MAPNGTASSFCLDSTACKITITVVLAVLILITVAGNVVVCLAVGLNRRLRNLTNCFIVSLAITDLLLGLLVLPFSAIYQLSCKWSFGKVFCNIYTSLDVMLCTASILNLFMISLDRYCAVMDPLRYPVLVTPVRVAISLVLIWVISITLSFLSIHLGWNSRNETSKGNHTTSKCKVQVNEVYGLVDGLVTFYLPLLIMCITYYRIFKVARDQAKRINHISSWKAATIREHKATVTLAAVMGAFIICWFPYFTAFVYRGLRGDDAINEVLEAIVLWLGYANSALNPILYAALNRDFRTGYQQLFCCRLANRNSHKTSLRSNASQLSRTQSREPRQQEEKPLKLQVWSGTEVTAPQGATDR
Histamine H1 receptor (Cavia porcellus), sequence (P31389 whole entry, the tested form may be a part): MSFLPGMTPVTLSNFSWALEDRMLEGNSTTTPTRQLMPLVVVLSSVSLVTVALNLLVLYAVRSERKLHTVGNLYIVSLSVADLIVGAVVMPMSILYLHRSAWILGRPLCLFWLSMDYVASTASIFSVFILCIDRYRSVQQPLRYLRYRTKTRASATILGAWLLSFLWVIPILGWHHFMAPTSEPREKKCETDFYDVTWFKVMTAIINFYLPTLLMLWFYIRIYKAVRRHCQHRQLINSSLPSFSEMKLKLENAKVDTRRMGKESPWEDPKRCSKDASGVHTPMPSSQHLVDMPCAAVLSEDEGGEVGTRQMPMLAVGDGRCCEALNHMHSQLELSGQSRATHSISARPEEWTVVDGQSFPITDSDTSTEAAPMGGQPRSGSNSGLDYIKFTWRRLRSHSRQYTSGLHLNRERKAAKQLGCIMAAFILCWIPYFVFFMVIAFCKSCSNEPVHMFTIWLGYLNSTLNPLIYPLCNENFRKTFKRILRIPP
Histamine H1 receptor, sequence (P31389 whole entry): as the sequence (P31389 whole entry, the tested form may be a part) above
Histamine H2 receptor (Cavia porcellus), sequence (P47747 whole entry, the tested form may be a part): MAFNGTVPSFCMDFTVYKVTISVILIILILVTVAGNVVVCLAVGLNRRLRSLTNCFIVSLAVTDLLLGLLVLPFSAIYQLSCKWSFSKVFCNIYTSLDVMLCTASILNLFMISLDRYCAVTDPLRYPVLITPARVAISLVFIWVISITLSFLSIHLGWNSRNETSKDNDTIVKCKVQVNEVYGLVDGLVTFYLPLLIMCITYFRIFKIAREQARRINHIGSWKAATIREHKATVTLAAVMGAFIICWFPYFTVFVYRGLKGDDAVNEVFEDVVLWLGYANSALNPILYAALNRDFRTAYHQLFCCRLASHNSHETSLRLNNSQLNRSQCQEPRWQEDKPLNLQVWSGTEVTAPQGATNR
T2 sequence (P47747 whole entry, the tested form may be a part): as above
T1 sequence (Q9Y5N1 whole entry, the tested form may be a part): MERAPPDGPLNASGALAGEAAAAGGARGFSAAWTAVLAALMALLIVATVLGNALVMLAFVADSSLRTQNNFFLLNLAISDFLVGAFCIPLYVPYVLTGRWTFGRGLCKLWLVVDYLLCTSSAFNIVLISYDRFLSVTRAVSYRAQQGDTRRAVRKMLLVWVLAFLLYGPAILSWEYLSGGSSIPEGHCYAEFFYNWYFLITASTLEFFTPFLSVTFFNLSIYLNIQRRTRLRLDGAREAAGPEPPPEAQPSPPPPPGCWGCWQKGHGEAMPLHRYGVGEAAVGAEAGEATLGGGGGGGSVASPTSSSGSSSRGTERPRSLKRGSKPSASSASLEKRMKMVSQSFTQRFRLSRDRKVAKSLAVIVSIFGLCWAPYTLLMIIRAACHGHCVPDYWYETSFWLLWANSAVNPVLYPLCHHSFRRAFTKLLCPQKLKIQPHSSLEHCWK
Histamine H1 receptor (Homo sapiens), sequence (P35367 whole entry, the tested form may be a part): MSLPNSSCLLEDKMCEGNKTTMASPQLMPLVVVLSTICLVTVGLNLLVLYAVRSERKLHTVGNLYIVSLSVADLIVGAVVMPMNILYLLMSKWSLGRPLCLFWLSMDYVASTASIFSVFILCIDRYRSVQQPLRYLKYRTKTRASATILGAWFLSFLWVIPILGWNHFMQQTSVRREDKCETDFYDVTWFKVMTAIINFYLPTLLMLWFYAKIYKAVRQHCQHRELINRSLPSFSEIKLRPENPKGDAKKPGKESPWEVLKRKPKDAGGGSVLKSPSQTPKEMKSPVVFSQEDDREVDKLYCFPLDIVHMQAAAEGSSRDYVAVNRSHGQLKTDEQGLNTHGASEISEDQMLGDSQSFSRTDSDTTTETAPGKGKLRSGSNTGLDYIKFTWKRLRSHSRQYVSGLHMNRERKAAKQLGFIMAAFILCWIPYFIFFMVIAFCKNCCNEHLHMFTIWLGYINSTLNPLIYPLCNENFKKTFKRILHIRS

Row | SMILES | EC50 [2] [nM] | Kb [6] [nM] | Activity [7] [%] | Emax [7] [%] | Kb [8] [µM] | also measured
1 | CC(CC(=O)NC(N)=NCCCc1cnc[nH]1)c1cccs1 (stereo unspecified) | 38 | – | – | – | – | EC50 [1]: 1.64 nM; EC50 [3]: 109 nM; EC50 [4]: 21 nM; EC50 [5]: 6.3 nM
2 | CC(CC(=O)NC(N)=NCCCc1cnc[nH]1)C1CCCCC1 (stereo unspecified) | 67.6 | 2190 | – | – | – | –
3 | NC(=NCCCc1cnc[nH]1)NC(=O)CC1CCCCC1 | 100 | 2450 | – | – | – | –
4 | N=C(NCCCc1c[nH]cn1)NC(=O)CC(c1ccc(F)c(F)c1)c1ncc[nH]1 (stereo unspecified) | – | – | 1030 | 100 | 6.2 | –
5 | N=C(NCCCc1c[nH]cn1)NC(=O)CC(c1ccccc1)c1ccccn1 (stereo unspecified) | 51.3 | 11200 | 1960 | 97 | 4.9 | –
6 | NC(=NCCCc1cnc[nH]1)NC(=O)CC(c1ccc(Br)cc1)c1ccc(Br)cc1 | 776 | – | – | – | – | –
7 | N=C(NCCCc1c[nH]cn1)NC(=O)CC1CCCCC1 | – | – | 1000 | 95 | 4.3 | –
8 | NC(=NCCCc1cnc[nH]1)NC(=O)CCC1CCCCC1 | 61.7 | 6170 | – | – | – | –
9 | N=C(NCCCc1c[nH]cn1)NC(=O)C(c1ccccc1)c1ccccc1 | – | – | 95 | 69 | 4 | –
10 | NC(=NCCCc1cnc[nH]1)NC(=O)Cc1ccccc1 | 182 | 575 | – | – | – | –
11 | CC(CC(=O)NC(=N)NCCCc1c[nH]cn1)C1CCCCC1 (stereo unspecified) | – | – | 1470 | 101 | 0.14 | –
12 | N=C(NCCCc1c[nH]cn1)NC(=O)C1CCCCC1 | – | – | 2090 | 102 | 6 | –
13 | CC(CC(=O)NC(=N)NCCCc1c[nH]cn1)c1ccccn1 (stereo unspecified) | 38 | – | 2610 | 98 | 7.4 | –
14 | N=C(NCCCc1c[nH]cn1)NC(=O)CC(c1ccccc1)c1ccc(F)c(F)c1 (stereo unspecified) | – | – | 1850 | 81 | 1.2 | pD'2 [9]: 6.06
15 | NC(=NCCCc1cnc[nH]1)NC(=O)CC(c1ccccc1)c1ccccc1 | 28.2 | 741 | – | – | – | EC50 [3]: 78 nM; EC50 [4]: 6 nM; EC50 [5]: 8.6 nM
16 | CC(CC(=O)NC(=N)NCCCc1c[nH]cn1)c1cccs1 (stereo unspecified) | – | – | 2630 | 99 | 2.1 | Activity [10]: 5710%; Efficacy [10]: 1.05; Activity [11]: 1530%; Efficacy [11]: 0.29; Activity [12]: 1.8%; Activity [13]: 1160%; Efficacy [13]: 0.97
17 | N=C(NCCCc1c[nH]cn1)NC(=O)CC(c1ccc(Br)cc1)c1ccc(Br)cc1 | – | – | 130 | 60 | – | –
18 | NC(=NCCCc1cnc[nH]1)NC(=O)C(c1ccccc1)c1ccccc1 | 1050 | – | – | – | – | –
19 | N=C(NCCCc1c[nH]cn1)NC(=O)CC(c1ccc(F)cc1)c1ccc(F)cc1 | 204 | – | 490 | 76 | 1.4 | pD'2 [9]: 5.95
20 | N=C(NCCCc1c[nH]cn1)NC(=O)CC(c1ccc(F)cc1)c1ccccn1 (stereo unspecified) | – | – | 2930 | 100 | 5.2 | –
21 | Cc1[nH]cnc1CSCC(=O)NC(=N)NCCCc1c[nH]cn1 | – | – | 3200 | 101 | 8.5 | –
22 | N=C(NCCc1c[nH]cn1)NC(=O)CC(c1ccccc1)c1ccccc1 | 646 | 9770 | 154 | 64 | 8.7 | pD'2 [9]: 4.55
23 | N=C(NCCCc1c[nH]cn1)NC(=O)CC(c1ccc(Cl)cc1)c1ccc(Cl)cc1 | – | – | 320 | 60 | – | –
24 | CC(C(=O)NC(=N)NCCCc1c[nH]cn1)c1ccccc1 (stereo unspecified) | – | – | 28 | 88 | 8.8 | –
25 | NC(=NCCCc1cnc[nH]1)NC(=O)C1CCCCC1 | 47.9 | 5130 | – | – | – | –
26 | N=C(NCCCc1c[nH]cn1)NC(=O)CC(c1ccccc1)c1ccc(F)cc1 (stereo unspecified) | 55 | – | 1830 | 95 | – | pD'2 [9]: 5.39
27 | N=C(NCCCc1c[nH]cn1)NC(=O)CC(c1ccccc1)c1nccs1 (stereo unspecified) | – | – | 2630 | 100 | 6.8 | Activity [10]: 8570%; Efficacy [10]: 0.94; Kb [1]: 113 nM; Activity [12]: 1%; Activity [13]: 1000%; Efficacy [13]: 0.8

Row | SMILES | EC50 [2] [nM] | Kb [6] [nM] | Activity [7] [%] | Emax [7] [%] | Kb [8] [µM] | also measured
28 | CC(C(=O)NC(N)=NCCCc1cnc[nH]1)C1CCCCC1 (stereo unspecified) | 138 | 2340 | – | – | – | –
29 | NC(=NCCCc1cnc[nH]1)NC(=O)CC(c1ccccc1)c1ccc(F)c(F)c1 (stereo unspecified) | 53.7 | – | – | – | – | –
30 | CC(CC(=O)/N=C(\N)NCCCc1c[nH]cn1)c1ccccc1 (stereo unspecified) | – | – | 6350 | 99 | 3 | Activity [10]: 10000%; Efficacy [10]: 1.03; Activity [11]: 1024%; Efficacy [11]: 0.24; Activity [12]: 1.3%; Efficacy [12]: 0.35; Activity [13]: 1800%; Efficacy [13]: 0.87
31 | N=C(NCCCc1c[nH]cn1)NC(=O)c1ccccc1 | 1170 | – | 86 | 89 | 15.8 | pA2 [6]: > 5
32 | NC(=NCCCc1cnc[nH]1)NC(=O)CC(c1ccccc1)c1nccs1 (stereo unspecified) | 38 | 4680 | – | – | – | EC50 [3]: 120 nM; EC50 [4]: 14 nM; EC50 [5]: 66.3 nM
33 | CC(C(=O)NC(N)=NCCCc1cnc[nH]1)c1ccccc1 (stereo unspecified) | 3630 | > 10000 | – | – | – | –
34 | NC(=NCCCc1cnc[nH]1)NC(=O)CC(c1ccc(Cl)cc1)c1ccc(Cl)cc1 | 309 | – | – | – | – | –
35 | N=C(NCCCc1c[nH]cn1)NC(=O)Cc1ccccc1 | – | – | 546 | 97 | 2.8 | –
36 | CC(CC(=O)NC(N)=NCCCc1cnc[nH]1)c1ccccc1 (stereo unspecified) | 15.8 | 1350 | – | – | – | EC50 [1]: 2.45 nM; half-life [14]: 67 min; EC50 [3]: 67 nM; EC50 [4]: 12 nM; EC50 [5]: 15.3 nM
37 | NC(=NCCCc1cnc[nH]1)NC(=O)CC(c1ccc(F)c(F)c1)c1ncc[nH]1 (stereo unspecified) | 97.7 | – | – | – | – | –
38 | N=C(NCCCc1c[nH]cn1)NC(=O)CCCC1CCCCC1 | 372 | 741 | 269 | 89 | 1.1 | –
39 | Cc1[nH]cnc1CSCCNC(=N)NCCCc1c[nH]cn1 [IMPROMIDINE] | 20 | 3390 | 5000 | 100 | – | –
40 | N=C(NCCCc1c[nH]cn1)NC(=O)CCCCc1ccccc1 | 468 | 562 | 211 | 86 | – | –
41 | N=C(NCCCc1c[nH]cn1)NC(=O)CC(c1ccc(F)c(F)c1)c1nccs1 (stereo unspecified) | 50.1 | 4680 | 2000 | 90 | 4.6 | half-life [14]: 28 min
42 | CC(C(=O)NC(=N)NCCCc1c[nH]cn1)C1CCCCC1 (stereo unspecified) | – | – | 729 | 86 | 8.8 | –
43 | NC(=NCCCc1cnc[nH]1)NC(=O)CC(c1ccc(F)cc1)c1ccccn1 (stereo unspecified) | 33.9 | 3720 | – | – | – | –
44 | N=C(NCCCc1c[nH]cn1)NC(=O)CCc1ccccc1 | 166 | 2140 | 607 | 97 | 9.2 | –
45 | N=C(NCCCc1c[nH]cn1)NC(=O)CC(c1ccc(F)c(F)c1)c1nccn1Cc1ccccc1 (stereo unspecified) | 398 | – | 251 | 54 | 2.9 | –
46 | CC(=O)NC(=N)N | – | – | – | – | – | pKa [15]: 7.6
47 | NC(=NCCC(c1ccc(F)cc1)c1ccccn1)NCCCc1cnc[nH]1 (stereo unspecified) [ARPROMIDINE] | 9.77 | – | – | – | – | –
48 | CC(CC(=O)NC(N)=NCCCc1cnc[nH]1)c1nccs1 (stereo unspecified) | 38.9 | – | – | – | – | –
49 | Cc1nc[nH]c1CSCC(=O)NC(N)=NCCCc1cnc[nH]1 | 30.9 | 4270 | – | – | – | –
50 | N=C(NCCCc1c[nH]cn1)NC(=O)CCCc1ccccc1 | 56.2 | 1820 | 1780 | 94 | 7.1 | –
51 | N=C(NCCCc1c[nH]cn1)NC(=O)CC(c1ccccc1)c1ccccc1 | – | – | 3530 | 85 | – | Activity [10]: 19000%; Efficacy [10]: 0.93; Kb [1]: 17.1 nM; Activity [12]: 6.4%; Efficacy [12]: 0.19; Activity [13]: 1500%; Efficacy [13]: 0.69; pD'2 [9]: 5.2
52 | N=C(NCCCc1c[nH]cn1)NCCC(c1ccc(F)cc1)c1ccccn1 (stereo unspecified) | – | – | 10200 | 100 | – | –
53 | CC(CC(=O)NC(=N)NCCCc1c[nH]cn1)c1nccs1 (stereo unspecified) | – | – | 2590 | 91 | 11.1 | –
54 | N=C(NCCCc1c[nH]cn1)NC(=O)CCC1CCCCC1 | – | – | 1610 | 98 | 1.6 | –
